Results reported in article PMC9989852 (Food and chemical toxicology : an international journal …, 2022).
Values joined by “and” are separate entries in the source; they are usually repeats but may differ in a detail not shown here. Equal values may be shown once.

Columns and labels:
spleen = assay: Spleen phenotyping by flow cytometry after 28-day dermal exposure; assay type: in vivo, B6C3F1 mice; details: 28 days
How it was run: (§1)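 Female B6C3F1 mice (5/group) received 25 μl/ear daily to the dorsal ears in acetone. About 24 h after the last dose, tissues went into RPMI: both auricular dLNs, half spleen and one ear pinna. Single-cell suspensions were acquired on an LSR II, with populations gated per supplemental strategy and FMO gating controls. Results are mean ± SE, n=5, by one-way ANOVA.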

[1] = ref Russell et al., 2015, Xu et al., 2020; cited from earlier work
[2] = PFAS concentration in pooled urine; assay type: in vivo, B6C3F1 mice; details: 5%, dermal, 28 days; 5 pooled samples
How it was run: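 Urine was caught in a weigh boat as it was excreted during CO2 euthanasia, about 24 h after the final daily ear dose (25 μl/ear, acetone vehicle; female B6C3F1 mice). The 5 mice per group were pooled, with variable volume. Samples underwent solid-phase extraction and LC/MS/MS, as linear isomer for short-chain analytes and linear plus branched for the comparator. Each group gave a single value without statistics.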

[3] = system: auricular draining lymph nodes (dLNs); assay: Draining lymph node phenotyping by flow cytometry after 28-day dermal exposure; assay type: in vivo, B6C3F1 mice; details: 28 days
How it was run: as §1

liver = assay: Liver histopathology after 28-day dermal exposure; assay type: in vivo, B6C3F1 mice; details: 28 days, mice affected of 5
How it was run: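 Female B6C3F1 mice (5/group) received 25 μl/ear on the dorsal ear surfaces daily, with acetone as vehicle. Tissues were formalin-fixed about 24 h after the last dose: liver remainder, half spleen, right kidney and half ear pinna. Sections were paraffin-embedded, cut at 5 μm and stained with H&E. A veterinary pathologist read them per STP guideline and graded 1 (minimal) to 5 (severe) by extent.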

B6C3F1 mice = assay: Organ weights and body weight after 28-day dermal exposure; assay type: in vivo; details: 28 days
pH of PFAS = assay type: physicochemical; details: PFAS (5%) in PBS, free acid form
liver (caudate) = assay: Liver gene expression; assay type: in vivo, B6C3F1 mice; details: dermal, 28 days
How it was run: (§2)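 Dosing was daily topical to both dorsal ears (25 μl/ear, acetone vehicle) in female B6C3F1 mice. Liver caudate lobe or half ear pinna was stored in RNAlater and homogenized in RLT buffer. RNA was isolated on RNeasy columns with DNase, and 1–2 μg was reverse-transcribed. TaqMan real-time PCR was read as 2−ΔΔCT vs vehicle, normalized to β-actin. Statistics: ANOVA/Dunnett's, or Kruskal-Wallis/Dunn's for unequal variance.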

ear pinna = assay: Skin; assay type: in vivo, B6C3F1 mice; details: dermal, 28 days
How it was run: as §2

O=C(O)C(F)(F)C(F)(F)C(F)(F)C(F)(F)C(F)(F)C(F)(F)F [PFHpA, Perfluoroheptanoic acid]
spleen MFI of CD86 on B-cells (spleen; 1.25%): increase
spleen frequency of CD8^+ T-cells (spleen; 1.25%): significant decrease
spleen frequency of eosinophils (spleen; 1.25%): significant decrease
spleen MFI of CD86 on B-cells (spleen; 2.5%): increase
spleen MFI of MHCII on B-cells (spleen; 2.5%): increase
spleen MFI of CD86 on B-cells (spleen; 5%): increase
spleen MFI of MHCII on B-cells (spleen; 5%): increase
spleen NK cell frequency (spleen; 5%): increase
spleen frequency of B-cells (spleen; 5%): significant decrease
spleen frequency of total DCs (spleen; 5%): increase
spleen number of NK cells (spleen; 5%): increase
estimated half-life in humans [1]: 62 to 70 days
urine PFAS concentration [2]: 1200 µg/mL
dLN B-cells cell number ([3]; 1.25%): 5.40 ± 0.44 × 10^5
dLN B-cells frequency ([3]; 1.25%): 13.44 ± 1.00%
dLN CD4^+ cell number ([3]; 1.25%): 1.77 ± 0.17 × 10^6
dLN CD4^+ frequency ([3]; 1.25%): 43.44 ± 1.00%
dLN CD8^+ cell number ([3]; 1.25%): 11.50 ± 0.97 × 10^5
dLN CD8^+ frequency ([3]; 1.25%): 28.26 ± 0.62%
dLN CD11b+ cell number ([3]; 1.25%): 3.18 ± 0.81 × 10^4
dLN CD11b+ frequency ([3]; 1.25%): 0.74 ± 0.16%
dLN CD86 B-cells ([3]; 1.25%): 851.20 ± 55.68 MFI
dLN CD86 DCs ([3]; 1.25%): 22.90 ± 1.99 MFI x 10^2
dLN Dendritic Cells cell number ([3]; 1.25%): 15.60 ± 6.03 × 10^4
dLN Dendritic Cells frequency ([3]; 1.25%): 4.23 ± 1.95%
dLN Eosinophils cell number ([3]; 1.25%): 7.53 ± 1.81 × 10^2
dLN MHCII B-cells ([3]; 1.25%): 33.30 ± 3.62 MFI × 10^2
dLN NK cell number ([3]; 1.25%): 1.84 ± 0.21 × 10^4
dLN NK frequency ([3]; 1.25%): 0.45 ± 0.03 %
dLN Neutrophils cell number ([3]; 1.25%): 8.55 ± 1.38 × 10^2
dLN Total Cellularity ([3]; 1.25%): 4.05 ± 0.31 × 10^6
dLN B-cells cell number ([3]; 2.5%): 8.69 ± 0.16 × 10^5
dLN B-cells frequency ([3]; 2.5%): 14.86 ± 0.84%
dLN CD4^+ cell number ([3]; 2.5%): 2.47 ± 0.44 × 10^6
dLN CD4^+ frequency ([3]; 2.5%): 41.54 ± 0.58%
dLN CD8^+ cell number ([3]; 2.5%): 17.20 ± 3.10 × 10^5
dLN CD8^+ frequency ([3]; 2.5%): 28.6 ± 0.62%
dLN CD11b+ cell number ([3]; 2.5%): 6.87 ± 1.47 × 10^4
dLN CD11b+ frequency ([3]; 2.5%): 1.09 ± 0.09%
dLN CD86 B-cells ([3]; 2.5%): 908.40 ± 44.09 MFI
dLN CD86 DCs ([3]; 2.5%): 25.10 ± 0.72 MFI x 10^2
dLN Dendritic Cells cell number ([3]; 2.5%): 9.50 ± 1.42 × 10^4
dLN Dendritic Cells frequency ([3]; 2.5%): 1.70 ± 0.17%
dLN Eosinophils cell number ([3]; 2.5%): 20.40 ± 3.85 × 10^2
dLN MHCII B-cells ([3]; 2.5%): 44.30 ± 4.02 MFI × 10^2
dLN NK cell number ([3]; 2.5%): 3.23 ± 0.68 × 10^4
dLN NK frequency ([3]; 2.5%): 0.53 ± 0.03%
dLN Neutrophils cell number ([3]; 2.5%): 9.51 ± 1.88 × 10^2
dLN Total Cellularity ([3]; 2.5%): 5.97 ± 1.06 × 10^6
dLN B-cells cell number ([3]; 5%): 11.50 ± 1.39 × 10^5
dLN B-cells frequency ([3]; 5%): 14.70 ± 0.13%
dLN CD4^+ cell number ([3]; 5%): 3.03 ± 0.31 × 10^6
dLN CD4^+ frequency ([3]; 5%): 39.24 ± 0.83 %
dLN CD8^+ cell number ([3]; 5%): 22.10 ± 2.59 × 10^5
dLN CD8^+ frequency ([3]; 5%): 28.36 ± 0.20%
dLN CD11b+ cell number ([3]; 5%): 13.40 ± 1.96 × 10^4
dLN CD11b+ frequency ([3]; 5%): 1.69 ± 0.10 %
dLN CD86 B-cells ([3]; 5%): 879.80 ± 40.32 MFI
dLN CD86 DCs ([3]; 5%): 28.50 ± 0.78 MFI x 10^2
dLN Dendritic Cells cell number ([3]; 5%): 18.20 ± 3.38 × 10^4
dLN Dendritic Cells frequency ([3]; 5%): 2.28 ± 0.20%
dLN Eosinophils cell number ([3]; 5%): 22.80 ± 6.04 × 10^2
dLN MHCII B-cells ([3]; 5%): 43.10 ± 1.85 MFI × 10^2
dLN MHCII DCs ([3]; 5%): 58.90 ± 2.65 MFI × IQ^2
dLN NK cell number ([3]; 5%): 4.78 ± 0.67 × 10^4
dLN NK frequency ([3]; 5%): 0.61 ± 0.04%
dLN Total Cellularity ([3]; 5%): 7.78 ± 0.90 × 10^6
Liver: Hypertrophy, centrilobular, hepatocyte, Mild (incidence) (liver; 1.25%): 0
Liver: Hypertrophy, centrilobular, hepatocyte, Minimal (incidence) (liver; 1.25%): 3/5 and 3
Liver: Hypertrophy, centrilobular, hepatocyte, Mild (incidence) (liver; 2.5%): 0
Liver: Hypertrophy, centrilobular, hepatocyte, Minimal (incidence) (liver; 2.5%): 5/5 and 5
Liver: Hypertrophy, centrilobular, hepatocyte, Mild (incidence) (liver; 5%): 3/5 and 3
Liver: Hypertrophy, centrilobular, hepatocyte, Minimal (incidence) (liver; 5%): 2/5 and 2
body weight or overt signs of toxicity (B6C3F1 mice; 1.25–5%): no changes
thymus weights (% body weight) (B6C3F1 mice; 2.5%, not dose dependent): significantly increased
Liver weight (% body weight), increase vs vehicle-treated mice (B6C3F1 mice; 5%): 18%
kidney weights (% body weight) (B6C3F1 mice; 5%): significantly increased
pH (pH of PFAS): 1.49
liver Pparγ expression (liver (caudate); 1.25%): increasing
liver Pparδ expression (liver (caudate); 1.25%): decreasing
liver Cd36 gene expression, increase (liver (caudate); 2.5%): 4 fold
liver Lpl gene expression, increase (liver (caudate); 2.5%): 2.2 fold
liver Pparδ expression (liver (caudate); 2.5%): decreasing
liver Acox1 gene expression (liver (caudate); 5%): increase
liver Cd36 gene expression, increase (liver (caudate); 5%): 4.8 fold
liver Lpl gene expression, increase (liver (caudate); 5%): 2.3 fold
liver Pltp gene expression (liver (caudate); 5%): increase
liver Pparδ expression (liver (caudate); 5%): decreasing
skin PPARα gene expression (ear pinna; 1.25–5%): no significant decrease
skin Pparδ gene expression (ear pinna; 1.25–5%): no changes
skin Flg gene expression (ear pinna; 2.5%): increased
skin Krt10 gene expression (ear pinna; 2.5%): increased
skin Pparγ gene expression (ear pinna; 2.5%): decreased
skin Flg gene expression (ear pinna; 5%): increased
skin Krt10 gene expression (ear pinna; 5%): increased
skin Lor gene expression (ear pinna; 5%): increased
skin Pparγ gene expression (ear pinna; 5%): decreased
skin S100a8 gene expression, increase (ear pinna; 5%): 6.7 fold
skin Serpine1 gene expression, increase (ear pinna; 5%): 1.7 fold
skin Tslp gene expression, increase (ear pinna; 5%): 5.1 fold
